Assay results reported in ChEMBL document CHEMBL1150052, “A colorimetric microassay for the detection of agents that interact with DNA” (J Nat Prod, 1992).
In brackets after ≈: the same amount, converted by molar mass.

Legend:
[1] = biological target: Nucleic Acid; test: Displacement of methyl green from DNA after 24 hrs by microtiter assay; type: nucleic-acid assay
Summary of the method: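 Complex: DNA–methyl green reagent (20 mg/100 ml) in 0.05 M Tris-HCl pH 7.5 with 7.5 mM MgSO4, stirred 24 h at 37°. Samples dried from EtOH in wells, then complex added. A630 read at once and after 24 h dark at ambient temperature. Final corrected for initial, normalized to untreated complex. IC50 for 50% decrease by linear regression on semi-log plot; n = 3 to 5.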

[2] = system: Calf thymus DNA; test: Displacement of ethidium bromide from calf thymus type 1 DNA after 4 hrs by microtiter assay

| Compound | IC50 [1] [µg/mL] | IC50 [2] [µg/mL] |
| --- | --- | --- |
| COc1c(O)c2c(c3cc(C(=O)N4CCc5c4c(O)c(OC)c4[nH]c(C(=O)N6C[C@H]7C[C@@]78C6=CC(=O)c6[nH]cc(C)c68)cc54)[nH]c13)CCN2C(N)=O [(+)-CC-1065] | 62 (≈ 88.1 µM) | 26 (≈ 36.9 µM) |
| COC(=O)C(O)(c1cc2c(c3oc([C@]4(C)C[C@@H]4C)cc(=O)c13)C(=O)c1c(ccc([C@H]3C[C@](C)(N(C)C)[C@H](O[C@@H]4C[C@H](OC)[C@H](O)[C@@H](C)O4)[C@H](C)O3)c1O)C2=O)[C@H]1O[C@H](C)[C@@H](O)[C@@H](OC)[C@@H]1O (some centres not stated) [ALTROMYCIN B] | 67 (≈ 72.5 µM) | 44 (≈ 47.6 µM) |
| COc1cc2c(oc(=O)c3cc(C)cc(OC)c32)c2c([C@@H]3O[C@H](C)[C@H](O)[C@@](C)(O)[C@H]3O)ccc(O)c12 [CHRYSOMYCIN B] | 20 (≈ 40.3 µM) |  |
| C/C=C\C1OC1(C)c1cc(=O)c2c(C)cc3c(c2o1)C(=O)c1c(O)c([C@H]2C[C@](C)(N(C)C)[C@@H](OC(C)=O)[C@@H](C)O2)cc([C@@H]2C[C@H](N(C)C)[C@@H](O)[C@@H](C)O2)c1C3=O (some centres not stated) [PLURAMYCIN] | 51 (≈ 66 µM) | 3.6 (≈ 4.66 µM) |
| C/C=C\C1OC1(C)c1cc(=O)c2c(C)cc3c(c2o1)C(=O)c1c(O)c([C@H]2C[C@@](C)(N(C)C)[C@H](O)[C@H](C)O2)cc([C@@H]2C[C@H](N(C)C)[C@@H](O)[C@@H](C)O2)c1C3=O (some centres not stated) [RUBIFLAVIN] | 17 (≈ 23.3 µM) | 13 (≈ 17.8 µM) |

The next lines start with results.

| IC50 [1] [µg/mL] | Compound | IC50 [2] [µg/mL] |
| --- | --- | --- |
| 37 (≈ 81.8 µM) | CCOc1ccc(-c2nc3cc(-c4nc5cc(N6CCN(C)CC6)ccc5[nH]4)ccc3[nH]2)cc1 | 33 (≈ 72.9 µM) |
| 30 (≈ 56.9 µM) | COc1cccc2c1C(=O)c1c(O)c3c(c(O)c1C2=O)C[C@@](O)(C(C)=O)C[C@@H]3O[C@H]1C[C@H](N)[C@H](O)[C@H](C)O1 [DAUNORUBICIN] | 2 (≈ 3.79 µM) |
| 67 (≈ 238 µM) | N=C(N)c1ccc(/N=N/Nc2ccc(C(=N)N)cc2)cc1 [DIMINAZENE] | 59 (≈ 210 µM) |
| 18 (≈ 37.4 µM) | Cn1cc(NC(=O)c2cc(NC(=O)c3cc(NC=O)cn3C)cn2C)cc1C(=O)NCCC(=N)N [STALLIMYCIN] | 4.3 (≈ 8.93 µM) |
